# Rows were chosen to be rich in hits. Some 4.8% of all compounds tested hit in one or more screens of this group.
# HSF1 inh: HSF1 inhibition; activity change, negative = inhibition, % at 7.5 µM (by protocol); AID 2098; actives 0.77% (n = 300,000); NIH3T3-HGL HSE-luciferase, MG132-induced, luminescence 8 h; active compounds read low;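 active means more than half of replicate wells show activity change below -50%, luminescence cut by over half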;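 further: luciferase reports HSF-1 transcriptional activity via heat shock element; 0% = median of DMSO wells and -100% = zero luminescence signal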
# 697 NFkB inh: lowers PMA/ionomycin-induced NF-kB signal in 697 B cells | actives 0.33% (n = 330,000) | 697 B-cell NF-kB luciferase reporter, 16 h | AID 435022 | inhibition, % at 4 µM; in the data active means inhibition above about 35%
# HSF1 activator: increases HSF-1 driven luciferase reporter signal. NIH3T3-HGL HSF-1 luciferase reporter, MG132, 8 h; 100% = twice DMSO control signal. activation, % at 9 µM. actives 1.7% (n = 300,000). AID 504408;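 active means mean replicate activation of at least 50% with a set share of replicates each reaching 50%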;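 further: 0% = median of the neutral control wells and 100% = twice that signal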
# GPR7 antag: antagonists of human GPR7 (neuropeptides B/W receptor 1); GPR7-expressing cells, fluorescence antagonist assay; inhibition, % at 4.4 µM; actives 1.1% (n = 290,000); in the data active means inhibition above about 16%, passing the limit was not always enough;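 further: cells stimulated with the agonist NPW; 0% = agonist with vehicle and 100% = vehicle without agonist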
# Target sequence (P48145 whole entry, looked up): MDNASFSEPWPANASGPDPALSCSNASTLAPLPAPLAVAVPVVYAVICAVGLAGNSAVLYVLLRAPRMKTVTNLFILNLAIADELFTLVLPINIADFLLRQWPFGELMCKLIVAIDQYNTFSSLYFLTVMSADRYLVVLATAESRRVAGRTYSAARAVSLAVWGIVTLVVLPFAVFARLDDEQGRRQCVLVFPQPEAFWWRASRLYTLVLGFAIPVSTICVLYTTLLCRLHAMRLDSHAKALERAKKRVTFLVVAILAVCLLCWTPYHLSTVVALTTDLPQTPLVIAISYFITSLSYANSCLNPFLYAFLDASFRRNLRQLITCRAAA
# Jurkat NFkB inh: lowers PMA/ionomycin-induced NF-kB signal in Jurkat cells; PMA/ionomycin-induced NF-kB luciferase reporter, luminescence; inhibition, % at 4 µM; actives 0.53% (n = 330,000); in the data active means inhibition above about 50%
# T cruzi inh: blocks replication of Trypanosoma cruzi | T. cruzi beta-gal in NIH3T3, luminescence, 90 h | inhibition, % (concentration not given with the values) | actives 1.4% (n = 300,000) | AID 1885;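 active means mean inhibition across valid replicates above about 55%, limit read from the data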;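 further: signal also drops with host cell toxicity which is not excluded here; 0% = plate median of DMSO wells and 100% = zero luminescence signal; higher percent means less beta-gal luminescence so fewer parasites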
#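 Incubation – ≥90 h infection period, 3 h prior cell attachment · System – NIH/3T3 fibroblasts plus reporter T. cruzi · Doses – compound pinned at 50 nL/well, DMSO · Read-out basis – percent inhibition of parasite-derived β-gal signal · Signal – luminescent β-galactosidase signal after 60 min lysis · Also added – 5000 T. cruzi trypomastigotes/well · Medium – Low-serum DMEM with 2% FBS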
# * hit, by the source's call; . = no result shown.
SMILES,HSF1 inh,697 NFkB inh,HSF1 activator,GPR7 antag,Jurkat NFkB inh,T cruzi inh
CCOc1ccc(S(=O)(=O)c2c[nH]c3ccccc3c2=O)cc1,6.2,-6.8,3.2,-2.1,-16.2,4.7
CC[C@]12c3[nH]c4ccc(Cl)cc4c3CCN1C(=O)[C@@H](CC(=O)NCCC1=CCCCC1)C[C@@H]2C(=O)N1CCN(C(=O)C2CC2)CC1,.,-3.0,.,.,.,.
COc1ccccc1NC(=O)COn1nnc2ccc(S(=O)(=O)N3CCOCC3)cc21,-1.0,-2.5,-0.2,-20.4,-1.6,-3.9
Cc1cccc(CCNC(=O)C2CCCN(c3cnccn3)C2)c1 (stereo not given),1.5,-5.2,-6.0,-8.5,10.6,7.8
CN1CCN(Cc2c(O)ccc3cc(Br)ccc23)CC1,112.2,4.9,133.9*,-1.8,-10.1,7.6
Nc1ccccc1C#Cc1ccc([N+](=O)[O-])cc1,23.9,-185.6,33.5,.,36.9,5.5
COc1cc(/C=N/Nc2nc(Nc3ccc(C)cc3)nc(-n3nc(C)cc3C)n2)cc(OC)c1OC,-44.8,8.8,-36.8,-0.3,38.7,58.1*
c1ccc(-c2ccc(-n3ccnc3)cc2)cc1,33.3,-58.9,72.2*,13.8,-58.4,55.8*
Cc1cc(OCc2cc(C(=O)NC(C)c3c(C)nn(C)c3C)no2)cc(C)c1Cl (stereo not given),35.9,-121.3,53.9*,5.8,-84.1,17.6
CCOc1ccccc1NC(=S)N1CCN(c2nc(-c3ccc(F)cc3)cs2)CC1,4.0,9.2,7.1,-6.7,7.6,17.2
Cc1ccc2cccnc2c1NC(=S)NC(=O)c1ccccc1,122.0,16.9,137.2*,-2.4,5.2,-7.8
Cc1onc(-c2ccccc2Cl)c1C(=O)O/N=C(\N)c1ccccc1,-0.6,-7.3,1.9,-8.9,21.5,58.5*
COc1ccc(C(=O)CC(=O)C(=O)Nc2cccc([N+](=O)[O-])c2C)cc1,18.8,-1.6,58.4*,-4.0,-7.6,-13.7
Cc1ccccc1C(=O)N1CCN(c2ccc(NC(=O)c3ccc([N+](=O)[O-])o3)cc2)CC1,60.9,-17.4,85.9*,-1.6,34.0,58.0*
Cc1[nH]nc2c1C(c1ccco1)C(C#N)=C(N)O2 (stereo not given),7.6,17.8,-9.4,-0.8,19.6,-17.7
Nc1c(C(=O)c2ccccc2)oc2ccc(Br)cc12,28.8,-136.8,62.6*,13.8,-101.5,8.2
O=C(Nc1cccc(NC(=O)c2ccc(-c3ccc(Br)cc3)o2)c1)c1ccco1,2.4,-50.7,11.9,-10.0,-30.0,57.9*
COCCn1c(-c2ccc(Cl)cc2)cnc1SCC(=O)NCc1cccs1,.,-8.0,.,19.9*,5.0,.
CC(C)COc1ccc(C(=O)Nc2ccc(NC(=O)c3ccco3)cc2)cc1,-1.4,-18.6,-3.5,-8.1,-5.0,-5.6
CC(C)(C)C(=O)Nc1ccc(-c2cc3cc(Cl)ccc3o2)cc1,-54.1*,-123.2,-61.4,-8.6,-87.6,0.3
COc1cccc(C(=O)NC(c2ccccc2)C2CCCC2)c1 (stereo not given),31.2,5.7,68.9*,-9.3,14.7,18.0
Cc1cccc(N(Cc2cc3ccccc3[nH]c2=O)C(=O)c2cccs2)c1,-24.2,-8.6,-37.7,-15.7,3.0,6.3
Cc1ccc(C(=O)/C=C/c2cc(Br)cc(Br)c2O)o1,72.2,6.7,89.3*,4.6,4.7,0.6
O=C(Cc1ccccc1)Nc1ccc(NC(=O)c2cccs2)cc1Cl,4.5,-28.2,14.1,1.9,-38.7,7.6
Cc1ccc(Nc2nnc(-c3ccc(N4CCOCC4)c([N+](=O)[O-])c3)c3ccccc23)cc1,-0.8,-8.2,2.4,-5.5,8.9,51.4
SMILES,HSF1 inh,697 NFkB inh,HSF1 activator,GPR7 antag,Jurkat NFkB inh,T cruzi inh
COc1ccccc1C1CC(=O)Nc2cc3c(cc21)OCCO3 (stereo not given),-17.0,-38.7,-23.3,11.2,42.4,-82.5
O=C(NC(=S)N1CCN(c2ccc(F)cc2)CC1)c1cccs1,38.0,6.1,103.5*,8.4,9.0,-43.0
COc1ccccc1N1CCN(C(=O)COc2ccc(C)cc2Br)CC1,3.7,-44.9,8.7,0.3,23.5,4.9
COc1ccc(/C=N/NS(=O)(=O)c2ccc(F)cc2)cc1COc1cc(F)ccc1[N+](=O)[O-],11.9,-24.2,16.9,-4.0,9.4,58.7*
O=C(Nc1ccccc1N1CCN(C(=O)c2ccc(Cl)cc2)CC1)c1ccc([N+](=O)[O-])o1,20.3,-15.0,7.3,-3.6,17.5,62.0*
NC(=O)CC(NC(=O)c1cccc(Br)c1)c1ccc(N2CCN(c3ccc(F)cc3)CC2)c([N+](=O)[O-])c1 (stereo not given),-0.7,-22.9,-1.8,-0.1,13.6,-19.6
Fc1ccc(CN2CCN(c3ncnc4scc(-c5ccccc5)c34)CC2)cc1,33.6,-24.1,84.0*,5.0,2.5,49.1
O=C1CCCC/C1=N\Nc1ccc(C2CCCCC2)cc1,-55.6*,-125.7,-59.5,12.9,-88.7,8.5
S=C(NCc1ccccc1)NCc1ccco1,17.9,-2.5,56.2*,-16.0,10.0,-27.8
CC(C)(C)c1[nH]ncc1[N+](=O)[O-],9.4,18.2,52.2*,-12.2,5.4,-27.0
OCCNc1nc(Nc2ccc(Br)cc2)nc2ccccc12,8.4,-11.2,-5.5,2.0,1.5,62.0*
O=C(Nc1cccc([N+](=O)[O-])c1)NC1CCCCCCC1,.,-78.2,.,-9.0,-69.7,.
CCCCCn1c(N)c(-c2nc3ccccc3s2)c2c([N+](=O)[O-])nn(C)c(=O)c21,6.7,3.2,6.1,12.0,-9.5,59.2*
CC(C)c1ccc(OCC(=O)NC2=NCCS2)cc1,32.8,21.4,30.4,4.2,-113.3,-12.8
COc1ccc(-c2csc(N=C(N)N)n2)cc1,-3.8,-12.5,-5.0,-3.5,-50.9,0.6
COc1cc(C(=O)Oc2ccccc2/C=N/NC(=O)c2ccc(C)cc2)cc(OC)c1OC,32.2,-186.1,65.8*,-10.8,-11.1,2.9
O=C1c2ccccc2C(=O)N1CCOc1ccccc1Br,44.4,-40.1,98.6*,3.1,9.5,11.3
COc1cc(C(=O)N(C)CCOc2ccccc2)ccc1OCC(=O)Nc1cccc(C(F)(F)F)c1,1.4,15.3,-6.1,.,20.3,1.6
CCCN(CCC)S(=O)(=O)c1ccc(NC(=O)c2cc(C(=O)OC)cc([N+](=O)[O-])c2)cc1,-61.2*,-5.2,-70.6,-10.4,25.8,74.1*
O=C(O)/C=C/C(=O)Nc1ccc2nccnc2c1,11.4,-10.5,17.4,4.4,-7.8,1.6
O=C1CCCC/C1=N\Nc1ccc(OCc2ccccc2)cc1,7.7,-35.8,18.6,-6.3,-10.0,25.6
C[C@H](CO)N1C[C@H](C)[C@@H](CN(C)S(C)(=O)=O)Oc2ccc(NC(=O)Nc3ccccc3)cc2C1=O,.,23.1,.,.,11.0,.
CCCCC(CC)C(=O)Oc1ccc(O)c(C(C)(C)C)c1 (stereo not given),-0.6,-25.5,-5.2,30.5*,-18.9,-8.8
C/C(Cn1nnc([N+](=O)[O-])n1)=N\NC(=O)c1ccccc1Cl,-0.1,21.6,-9.2,-11.1,1.6,56.3*

# High-throughput results from PubChem.
